Measurements: ChEMBL document CHEMBL1649062, “Integration of lead optimization with crystallography for a membrane-bound ion channel target: discovery of a new class of AMPA receptor positive allosteric modulators” (J Med Chem, 2011)
Values after ≈ are worked out from the molar mass of the structure shown.

Assays:
Cytochrome P450 2C9 = Cytochrome P450 2C9 (Homo sapiens, UniProt P11712); assay: Inhibition of human CYP2C9 by fluorescence assay; format: ADME
Outline: (§1)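 Recombinant human CYP bactosomes (0.1 mg/mL) in 50 mM potassium phosphate pH 7.4, preincubated 10 min at 37 °C with test compound (0.1-10 μM, 7 concentrations) and fluorogenic substrate. Substrates: ethoxyresorufin 0.5 μM (1A2), FCA 50 μM (2C9), BMC 10 μM (2C19), MMC 10 μM (2D6), DEF 1 μM or 7-BQ 25 μM (3A4). Reaction started with NADPH regenerating system; metabolite formation read over 10 min. IC50 from percent of control rate; miconazole control; triplicate.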

Glutamate receptor 2 [1] = molecular target: T1, Glutamate receptor 2 (Homo sapiens, UniProt P42262); assay: Allosteric modulation of human recombinant GluA2 receptor flip isoform expressed in HEK293 cells assessed as potentiation of glutamate-induced calcium influx by Fluo-4/FLIPR method; format: cell-based
T1 sequence (P42262 whole entry, canonical isoform): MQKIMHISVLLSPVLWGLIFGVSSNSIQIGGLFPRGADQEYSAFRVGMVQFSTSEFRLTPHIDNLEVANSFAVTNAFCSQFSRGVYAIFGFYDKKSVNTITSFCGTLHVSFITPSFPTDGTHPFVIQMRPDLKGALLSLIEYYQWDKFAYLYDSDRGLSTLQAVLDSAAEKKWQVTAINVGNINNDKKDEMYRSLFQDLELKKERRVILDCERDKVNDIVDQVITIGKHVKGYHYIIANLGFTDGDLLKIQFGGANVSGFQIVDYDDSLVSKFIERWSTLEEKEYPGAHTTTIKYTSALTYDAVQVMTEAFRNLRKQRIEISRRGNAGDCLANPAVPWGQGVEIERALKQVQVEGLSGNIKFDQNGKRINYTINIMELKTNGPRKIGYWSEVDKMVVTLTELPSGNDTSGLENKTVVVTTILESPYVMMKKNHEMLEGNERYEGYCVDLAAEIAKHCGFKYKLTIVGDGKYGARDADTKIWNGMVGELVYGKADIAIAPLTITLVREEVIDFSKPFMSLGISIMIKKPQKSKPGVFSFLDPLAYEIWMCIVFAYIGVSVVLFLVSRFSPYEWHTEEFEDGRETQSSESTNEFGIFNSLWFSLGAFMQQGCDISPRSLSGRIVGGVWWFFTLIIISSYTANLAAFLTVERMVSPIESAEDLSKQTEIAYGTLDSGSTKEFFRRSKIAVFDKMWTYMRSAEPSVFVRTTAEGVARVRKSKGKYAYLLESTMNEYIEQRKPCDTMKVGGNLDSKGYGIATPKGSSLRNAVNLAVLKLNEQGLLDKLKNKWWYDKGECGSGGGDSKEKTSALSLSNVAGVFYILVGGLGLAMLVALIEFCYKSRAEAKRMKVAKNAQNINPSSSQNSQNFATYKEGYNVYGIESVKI
Outline: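 Stable GluA2 flip (unedited) cell line grown in DMEM/F12 with 10% FBS and seeded to confluence 2-3 days before use. Cells washed in HEPES buffer (pH 7.3) and loaded with 2 μM Fluo-4 AM for 60 min at room temperature. On FLIPR, compound was added 5 min before 100 μM glutamate. pEC50 and asymptotic maximum are relative to the maximal response to cyclothiazide, n ≥ 3.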

Glutamate receptor 2 [2] = molecular target: T1, Glutamate receptor 2; assay: Allosteric modulation of human recombinant GluA2 receptor flip isoform expressed in HEK293 cells assessed as potentiation of glutamate-induced calcium influx by Fluo-4/FLIPR method relative to cyclothiazide; format: cell-based
Outline: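 Stable GluA2 flip (unedited) cells seeded to confluence 2-3 days before assay; washed in HEPES buffer (145 NaCl, 5 KCl, 2 CaCl2, 1 MgCl2, 5.5 glucose, pH 7.3), loaded with 2 μM Fluo4-AM 60 min at room temperature. FLIPR dual addition: compound 5 min before 100 μM glutamate; fluorescence rise expressed against maximal cyclothiazide response, fitted pEC50 and Asym max; n ≥ 3.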

[3] = Kinetic solubility of the compound in phosphate buffered saline of pH 7.4; format: physicochemical
Outline: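 Kinetic solubility: 10 mM DMSO stock, 5 μL diluted to 100 μL with pH 7.4 phosphate-buffered saline, equilibrated 1 h at room temperature, filtered, filtrate quantified by calibrated flow-injection chemiluminescent nitrogen detection.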

[4] = Distribution coefficient, log D of the compound; format: physicochemical; settings: octanol/water
[5] = Inhibition of human CYP450 by fluorescence assay; format: ADME
Outline: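 Recombinant human CYP1A2, 2C9, 2C19, 2D6 and 3A4 bactosomes (0.1 mg/mL protein) preincubated 10 min at 37 °C in 50 mM potassium phosphate pH 7.4 with test compound (0.1–10 μM, methanol 3–4.5% final) and fluorogenic probe: ethoxyresorufin 0.5 μM (1A2), FCA 50 μM (2C9), BMC 10 μM (2C19), MMC 10 μM (2D6), DEF 1 μM or 7-BQ 25 μM (3A4). NADPH-regenerating system added; fluorescent metabolite read 10 min; rate as % control; IC50 fitted; triplicate.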

Cytochrome P450 2D6 = Cytochrome P450 2D6 (Homo sapiens, UniProt P10635); assay: Inhibition of human CYP2D6 by fluorescence assay; format: ADME; outline: as §1
Sequence of Cytochrome P450 2D6 (P10635 whole entry): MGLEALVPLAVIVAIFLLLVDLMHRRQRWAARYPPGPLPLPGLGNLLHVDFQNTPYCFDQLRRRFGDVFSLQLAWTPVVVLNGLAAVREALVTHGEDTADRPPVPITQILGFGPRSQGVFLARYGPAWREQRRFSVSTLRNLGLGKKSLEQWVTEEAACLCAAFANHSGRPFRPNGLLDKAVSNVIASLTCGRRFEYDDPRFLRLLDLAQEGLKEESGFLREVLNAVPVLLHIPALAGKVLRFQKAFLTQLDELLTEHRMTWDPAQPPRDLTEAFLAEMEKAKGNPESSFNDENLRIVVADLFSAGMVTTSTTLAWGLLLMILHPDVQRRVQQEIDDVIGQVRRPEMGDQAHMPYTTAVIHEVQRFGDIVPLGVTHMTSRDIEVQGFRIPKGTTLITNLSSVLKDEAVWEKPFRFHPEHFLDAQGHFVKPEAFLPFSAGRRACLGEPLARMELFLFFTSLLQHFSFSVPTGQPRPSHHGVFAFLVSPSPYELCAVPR

Cytochrome P450 3A4 = Cytochrome P450 3A4 (Homo sapiens, UniProt P08684); assay: Inhibition of human CYP3A4 by fluorescence assay; format: ADME; outline: as §1
Sequence of Cytochrome P450 3A4 (P08684 whole entry): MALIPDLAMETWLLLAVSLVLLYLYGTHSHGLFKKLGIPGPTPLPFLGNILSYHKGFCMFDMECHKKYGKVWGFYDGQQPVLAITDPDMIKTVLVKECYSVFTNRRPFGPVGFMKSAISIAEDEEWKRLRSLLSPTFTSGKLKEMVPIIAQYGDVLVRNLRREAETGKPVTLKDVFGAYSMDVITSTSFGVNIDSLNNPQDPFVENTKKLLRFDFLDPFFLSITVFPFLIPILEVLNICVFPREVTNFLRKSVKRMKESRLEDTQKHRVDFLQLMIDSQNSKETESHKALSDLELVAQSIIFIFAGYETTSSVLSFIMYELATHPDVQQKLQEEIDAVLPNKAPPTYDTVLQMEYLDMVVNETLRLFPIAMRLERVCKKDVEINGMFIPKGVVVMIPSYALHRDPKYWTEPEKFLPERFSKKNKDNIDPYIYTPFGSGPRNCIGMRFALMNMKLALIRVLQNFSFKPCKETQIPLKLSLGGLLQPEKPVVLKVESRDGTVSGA

Cytochrome P450 2C19 = Cytochrome P450 2C19 (Homo sapiens, UniProt P33261); assay: Inhibition of human CYP2C19 by fluorescence assay; format: ADME; outline: as §1
Sequence of Cytochrome P450 2C19 (P33261 whole entry): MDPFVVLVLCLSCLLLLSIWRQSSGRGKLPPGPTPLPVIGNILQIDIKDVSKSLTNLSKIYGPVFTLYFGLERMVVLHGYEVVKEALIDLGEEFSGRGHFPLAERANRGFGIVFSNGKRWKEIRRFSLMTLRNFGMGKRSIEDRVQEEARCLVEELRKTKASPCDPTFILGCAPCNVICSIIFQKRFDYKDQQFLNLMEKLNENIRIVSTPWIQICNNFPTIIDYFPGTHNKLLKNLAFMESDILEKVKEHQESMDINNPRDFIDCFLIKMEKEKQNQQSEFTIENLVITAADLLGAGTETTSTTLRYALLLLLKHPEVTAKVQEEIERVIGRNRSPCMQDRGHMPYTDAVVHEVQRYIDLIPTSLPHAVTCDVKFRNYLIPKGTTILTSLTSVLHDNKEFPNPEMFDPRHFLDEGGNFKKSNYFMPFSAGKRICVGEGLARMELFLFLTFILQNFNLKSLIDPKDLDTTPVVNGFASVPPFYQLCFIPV

[6] = Clearance in rat at 3 mg/kg, po; format: ADME, organism-based; design: dose 3 mg/kg, route oral; settings: in vivo
Outline: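 Rats dosed orally at 3 mg/kg; blood sampled via the hepatic portal vein and heart. Estimated clearance derived from in vivo hepatic extraction, taking rat liver blood flow as 85 (mL/min)/kg.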

Cytochrome P450 1A2 = molecular target: T2, Cytochrome P450 1A2 (Homo sapiens, UniProt P05177); assay: Inhibition of human CYP1A2 by fluorescence assay; format: ADME; outline: as §1
T2 sequence (P05177 whole entry): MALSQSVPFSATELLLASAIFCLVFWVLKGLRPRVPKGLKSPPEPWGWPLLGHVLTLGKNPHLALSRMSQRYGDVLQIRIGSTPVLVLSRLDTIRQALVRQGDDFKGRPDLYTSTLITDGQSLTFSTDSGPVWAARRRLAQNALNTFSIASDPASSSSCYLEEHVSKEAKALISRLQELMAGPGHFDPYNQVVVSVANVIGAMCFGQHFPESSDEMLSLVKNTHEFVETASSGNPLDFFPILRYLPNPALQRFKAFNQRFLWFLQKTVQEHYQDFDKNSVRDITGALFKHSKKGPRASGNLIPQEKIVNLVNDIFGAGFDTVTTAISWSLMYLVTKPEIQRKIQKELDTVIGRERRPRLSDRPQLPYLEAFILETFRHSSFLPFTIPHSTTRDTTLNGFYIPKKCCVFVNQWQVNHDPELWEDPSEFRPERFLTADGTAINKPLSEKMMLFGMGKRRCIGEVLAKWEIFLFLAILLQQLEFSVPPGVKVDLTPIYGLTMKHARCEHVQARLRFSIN

[7] = AUC ( 0 to t) in rat at 3 mg/kg, po; format: ADME, organism-based, Plasma; design: dose 3 mg/kg, route oral; settings: plasma
[8] = Cmax in rat at 3 mg/kg, po; format: ADME, organism-based; design: dose 3 mg/kg, route oral; settings: in vivo
in vivo = settings: rat, po, 3 mg/kg
[9] = Plasma protein binding in rat at 3 mg/kg, po; format: ADME, organism-based; design: dose 3 mg/kg, route oral; settings: read-out: PPB (converted)
[10] = Apparent permeability of the compound; format: ADME; settings: not told
Outline: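 Artificial membrane permeability: donor holds 10 mM sample in pH 7.05 phosphate buffer with 0.5% hydroxypropylcyclodextrin. Membrane is 1.8% phosphatidylcholine and 1% cholesterol in decane. Donor and acceptor concentrations measured by LCMS after 3 h at room temperature; permeability expressed in nm/s.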

Brain = assay: Brain tissue binding in rat at 3 mg/kg, po; format: ADME, organism-based; design: dose 3 mg/kg, route oral; settings: in vivo

Sequence of Cytochrome P450 2C9 (P11712 whole entry): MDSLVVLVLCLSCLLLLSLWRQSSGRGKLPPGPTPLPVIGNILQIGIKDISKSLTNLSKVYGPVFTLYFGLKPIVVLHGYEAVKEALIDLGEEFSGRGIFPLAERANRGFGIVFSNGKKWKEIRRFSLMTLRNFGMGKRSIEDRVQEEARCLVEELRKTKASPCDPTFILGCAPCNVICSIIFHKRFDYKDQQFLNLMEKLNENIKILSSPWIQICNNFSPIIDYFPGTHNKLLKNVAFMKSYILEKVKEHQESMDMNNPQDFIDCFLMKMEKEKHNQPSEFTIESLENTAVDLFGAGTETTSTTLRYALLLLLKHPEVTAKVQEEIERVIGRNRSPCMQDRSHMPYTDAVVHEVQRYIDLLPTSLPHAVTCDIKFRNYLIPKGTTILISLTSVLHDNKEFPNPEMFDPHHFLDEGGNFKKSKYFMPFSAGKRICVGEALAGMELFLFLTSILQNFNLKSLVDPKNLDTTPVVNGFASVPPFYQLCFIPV

Row | SMILES | IC50 (Cytochrome P450 2C9) [µM] | EC50 (Glutamate receptor 2 [1]) [µM] | Activity (Glutamate receptor 2 [2]) [%] | solubility kinetic [3] [mg/mL] | logD [4] | IC50 [5] [µM] | IC50 (Cytochrome P450 2D6) [µM] | IC50 (Cytochrome P450 3A4) [µM] | IC50 (Cytochrome P450 2C19) [µM] | CL/F [6] [L/h/kg] | IC50 (Cytochrome P450 1A2) [µM] | AUC(0-t) [7] [µg·h/mL] | Cmax [8] [µg/mL] | Kp (in vivo; brain) | fraction unbound [9] | Papp [10] [nm/s] | Brain tissue binding (% bound) (Brain) [%] | Kp (in vivo; brain and blood)
1 | CN(C)S(=O)(=O)c1ccc(-n2nc(C(F)(F)F)c3c2CCCC3)cc1 | 2 | 20 | 63 | 0.005 (≈ 13.4 µM) | 3.1 | – | – | – | – | – | – | – | – | – | – | – | – | –
2 | O=C(c1ccc(-n2nc(C(F)(F)F)c3c2CCCC3)cc1)N1CCCCC1 | – | > 100 | 100 | 0.016 (≈ 42.4 µM) | 1.6 | – | – | – | – | – | – | – | – | – | – | – | – | –
3 | CN(Cc1ccc(-n2nc(C(F)(F)F)c3c2CCCC3)cc1)S(C)(=O)=O | – | 20 | 102 | 0.015 (≈ 38.7 µM) | 3.3 | > 10 | – | – | – | – | – | – | – | – | – | – | – | –
4 | CCCCN(C)C(=O)c1ccc(-n2nc(C(F)(F)F)c3c2CCCC3)cc1 | 6 | 15.8 | 86 | 0.065 (≈ 171 µM) | 3.2 | – | 8 | – | – | – | – | – | – | – | – | – | – | –
5 | O=C(Cc1ccc(-n2nc(C(F)(F)F)c3c2CCCC3)cc1)NC1CCCC1 | 0.2 | 63.1 | 100 | – | – | – | 8 | 0.7 | – | – | – | – | – | – | – | – | – | –
6 | CN(CCc1ccccc1)C(=O)c1ccc(-n2nc(C(F)(F)F)c3c2CCCC3)cc1 | 1 | 39.8 | 84 | 0.057 (≈ 133 µM) | 3 | – | – | – | 3 | – | – | – | – | – | – | – | – | –
7 | O=C1CCCN1Cc1ccc(-n2nc(C(F)(F)F)c3c2CCCC3)cc1F | 9 | 1 | 112 | 0.088 (≈ 231 µM) | 3.3 | – | – | – | – | 2.82 | 2 | 0.331 | 0.167 | 1.3 | 0.011 | 420 | – | –
8 | O=C1CCCN1Cc1ccc(-n2nc(C(F)(F)F)c3c2CCCC3)cc1 | 5 | 1 | 132 | 0.11 (≈ 303 µM) | 2.4 | – | – | – | – | 3.24 | 1 | 0.231 | 0.121 | 1.4 | 0.016 | – | 99.4 | –
9 | O=C(Cc1ccc(-n2nc(C(F)(F)F)c3c2CCCC3)cc1F)N1CCCC1 | 7 | 1.26 | 79 | 0.041 (≈ 104 µM) | 3.7 | – | – | – | – | 3.3 | – | 0.248 | 0.111 | – | 0.002 | – | 99.4 | 0.3
10 | CC(=O)N(C)Cc1ccc(-n2nc(C(F)(F)F)c3c2CCCC3)cc1 | – | 2 | 94 | – | 1.3 | – | – | – | – | – | – | – | – | – | – | – | – | –
11 | CS(=O)(=O)c1ccc(-n2nc(C(F)(F)F)c3c2CCCC3)cc1 | – | 31.6 | 83 | 0.013 (≈ 37.8 µM) | 3.4 | – | 6 | – | – | – | 4 | – | – | – | – | – | – | –
12 | CC(=O)c1ccc(-n2nc(C(F)(F)F)c3c2CCCC3)cc1 | 4 | 31.6 | 94 | 0.013 (≈ 42.2 µM) | 3 | – | – | – | – | – | 0.1 | – | – | – | – | – | – | –
13 | O=C(N1CCCC1)C1(c2ccc(-n3nc(C(F)(F)F)c4c3CCCC4)cc2)CC1 | 0.3 | 31.6 | 37 | 0.031 (≈ 76.8 µM) | 3.8 | – | – | 6 | 7 | – | – | – | – | – | – | – | – | –
14 | CC(C(=O)N1CCCC1)c1ccc(-n2nc(C(F)(F)F)c3c2CCCC3)cc1 (stereo unspecified) | 1 | 25.1 | 81 | 0.059 (≈ 151 µM) | 2.3 | – | – | – | – | – | 6 | – | – | – | – | – | – | –
15 | O=C(Cc1ccc(-n2nc(C(F)(F)F)c3c2CCCC3)cc1)N1CCCC1 | 3 | 3.16 | 82 | 0.077 (≈ 204 µM) | 3.3 | – | – | – | – | 3.3 | – | 0.166 | 0.095 | – | 0.004 | – | 98.1 | 0.9
16 | CC(=O)NCc1ccc(-n2nc(C(F)(F)F)c3c2CCCC3)cc1 | – | 1.26 | 79 | 0.047 (≈ 139 µM) | – | > 10 | – | – | – | – | – | – | – | – | – | – | – | –
17 | O=C(N1CCCC1)C(F)(F)c1ccc(-n2nc(C(F)(F)F)c3c2CCCC3)cc1 | 4 | 20 | 94 | 0.124 (≈ 300 µM) | 3.4 | – | – | – | – | – | – | – | – | – | – | – | – | –
18 | CN(C)C(=O)Cc1ccc(-n2nc(C(F)(F)F)c3c2CCCC3)cc1 | 7 | 2 | 107 | 0.118 (≈ 336 µM) | 2.3 | – | – | – | – | 2.82 | – | 0.262 | 0.26 | – | 0.022 | – | 98.8 | 2.8
19 | CCC(=O)NCc1ccc(-n2nc(C(F)(F)F)c3c2CCCC3)cc1 | 8 | 2.51 | 98 | 0.062 (≈ 176 µM) | 3.6 | – | – | – | – | – | 3.5 | – | – | – | – | – | – | –
